Data set [1] concerns 3T3-L1. Description: Lipid lowering activity in mouse 3T3-L1 cells assessed as reduction in adipogenic cocktail-induced triglyceride levels […] incubated for 6 days by GPO-POD assay relative to control. In kind it is functional. Also on record: scale not given: the % may be the effect or the level left. As to conditions: time 6 day.
For data set [2], the system named is 3T3-L1. Description: Inhibition of mouse 3T3-L1 cells adipocyte differentiation assessed as reduction in adipogenic cocktail-induced C/EBPbeta mRNA expression at 1 mM after 24 hrs by RT-qPCR analysis. In kind it is functional, cell-based. The method, boiled down:
(§1)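 Confluent 3T3-L1 preadipocytes received differentiation cocktail (0.5 mM IBMX, 100 ng/mL dexamethasone, 2 µg/mL insulin) with compound (0.01–1 µM; metformin 1 mM) for 24 h. mRNA was measured by SYBR Green RT-qPCR (30 cycles), normalized to β-actin, with the differentiated control set to 1. N = 4 independent experiments.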

Data set [3] concerns 3T3-L1. Description: Inhibition of mouse 3T3-L1 cells adipocyte differentiation assessed as reduction in adipogenic cocktail-induced C/EBPdelta mRNA expression at 1 mM after 24 hrs by RT-qPCR analysis. The format is functional, cell-based. In short, it runs like this: as §1
Background: Quantitative PCR measures a nucleic acid by following its amplification.

In data set [4] the test system is 3T3-L1. Briefly: Inhibition of mouse 3T3-L1 cells adipocyte differentiation assessed as reduction in adipogenic cocktail-induced C/EBPalpha mRNA expression at 1 mM after 24 hrs by RT-qPCR analysis. The format is functional, cell-based. The method, boiled down: as §1
For data set [5], the system named is 3T3-L1. Description: Inhibition of mouse 3T3-L1 cells adipocyte differentiation assessed as reduction in adipogenic cocktail-induced PPARgamma mRNA expression at 1 mM after 24 hrs by RT-qPCR analysis. In kind it is functional, cell-based. The method, boiled down: as §1
The test system of data set [6] is 3T3-L1. Description: Activation of AMPK pathway in adipogenic cocktail-induced mouse 3T3-L1 cells assessed as increase in phosphorylation AMPKalpha at Thr172 residue after 24 hrs by Western blot analysis. The format is cell-based. Particulars: filed as activator. The method, boiled down:
(§2)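 Confluent 3T3-L1 pre-adipocytes exposed to adipogenic cocktail for 24 h with or without compound (0, 0.01, 0.1, 1 µM); DMSO vehicle. Lysates analysed by SDS-PAGE/Western blot for pAMPKα (Thr-172), normalized to actin, Ctrl set as 1. N = 4 independent experiments.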

Data set [7] relates to 3T3-L1. Description: Inhibition of mouse 3T3-L1 cells adipocyte differentiation assessed as reduction in adipogenic cocktail-induced C/EBPalpha protein expression after 24 hrs by Western blot analysis. The format is functional, cell-based. The method, boiled down:
(§3)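 3T3-L1 preadipocytes were exposed to adipogenic cocktail with compound (0.3 or 1 µM) and harvested on day 1. Lysates were resolved by SDS-PAGE, immunoblotted (primary antibody overnight at 4 °C, HRP secondary) and quantified by densitometry normalized to actin.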
Background: A western blot detects proteins with antibodies after separation by electrophoresis.

In data set [8] the test system is 3T3-L1. Briefly: Inhibition of mouse 3T3-L1 cells adipocyte differentiation assessed as reduction in adipogenic cocktail-induced PPARgamma protein expression after 24 hrs by Western blot analysis. In kind it is functional, cell-based. In short, it runs like this:
as §3

For data set [9], the system named is 3T3-L1. Briefly: Inhibition of mouse 3T3-L1 cells adipocyte differentiation assessed as reduction in adipogenic cocktail-induced SREBP-1c protein expression after 24 hrs by Western blot analysis. The format is functional, cell-based. In short, it runs like this: as §3
Data set [10] relates to 3T3-L1. Briefly: Inhibition of mouse 3T3-L1 cells adipocyte differentiation assessed as reduction in adipogenic cocktail-induced SCD1 protein expression after 6 days by Western blot analysis. The format is functional, cell-based. As to conditions: time 6.0 day. In short, it runs like this: (§4)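 3T3-L1 preadipocytes were differentiated with cocktail for 3 days, then insulin medium for 3 days, with compound (0.3 or 1 µM) present throughout. Cells were harvested on day 6 and proteins measured by Western blot, with densitometry normalized to actin.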

Data set [11] concerns 3T3-L1. Description: Inhibition of mouse 3T3-L1 cells adipocyte differentiation assessed as reduction in adipogenic cocktail-induced FAS protein expression after 6 days by Western blot analysis. The format is functional, cell-based. Particulars: time 6.0 day. The method, boiled down:
as §4

In data set [12] the test system is 3T3-L1. Description: Inhibition of mouse 3T3-L1 cells adipocyte differentiation assessed as reduction in adipogenic cocktail-induced ACC protein expression after 6 days by Western blot analysis. The format is functional, cell-based. As to conditions: time 6.0 day. The method, boiled down: as §4
Data set [13] relates to C2C12. Briefly: Activation of AMPK pathway in mouse C2C12 cells assessed as increase in glucose uptake at 1 mM after 6 hrs by 2-NBDG/Hoechst 33342 staining based Confocal microscopic method. In kind it is cell-based. Particulars: filed as activator. The method, boiled down: (§5)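 C2C12 myoblasts kept in DMEM with 10% FBS and 1% penicillin/streptomycin at 37 °C under 5% CO2.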

Data set [14] has as its system C2C12. Briefly: Activation of AMPK pathway in mouse C2C12 cells assessed as increase in glucose uptake at 1 mM after 6 hrs in presence of insulin by 2-NBDG/Hoechst 33342 staining based Confocal microscopic method. The format is cell-based. As to conditions: filed as activator. In short, it runs like this:
as §5

Another data set concerns Mus musculus. Description: Antiobesity activity in high fat diet-induced obese C57BL/6J mouse model assessed as decrease in body weight at 50 mg/kg, ip administered for every other days for 5 weeks. In kind it is functional. Also on record: scale not given: the % may be the effect or the level left.
The subject of data set [15] is 3T3-L1. Description: Activation of AMPK pathway in mouse 3T3-L1 cells assessed as increase in number of mitochondria copy at 2 uM after 24 hrs by mito-tracker staining based Confocal microscopic method. As to conditions: filed as activator. The method, boiled down:
(§6)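 3T3-L1 cells grown in DMEM with 10% FBS at 37 °C and 5% CO2. After treatment, cells were stained for 30 min at 37 °C in the dark with 1 µM Mito-Tracker plus Hoechst 33342 (1:1000) and imaged by confocal microscopy (excitation 633 and 405 nm). Mitochondrial copy number was also taken as the mtDNA/nDNA ratio by PCR (cytochrome C versus 18S rRNA).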

The subject of data set [16] is 3T3-L1. Description: Activation of AMPK pathway in mouse 3T3-L1 cells assessed as increase in number of mitochondria copy at 2 uM after 24 hrs in presence of compound C by mito-tracker staining based Confocal microscopic method. In short, it runs like this:
as §6

Data set [17] deals with 3T3-L1. Briefly: Lipid lowering activity in mouse 3T3-L1 cells assessed as reduction in adipogenic cocktail-induced triglyceride levels at 1 uM incubated for 6 days by GPO-POD assay relative to control. In kind it is functional. Also on record: scale not given: the % may be the effect or the level left. Particulars: time 6 day. In short, it runs like this:
(§7)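 Confluent 3T3-L1 cells were treated from day 0 in cocktail (IBMX, dexamethasone, insulin) for 3 days, then re-dosed in insulin medium for 3 more days. For dose–response, concentrations were 0–10 µM (0.01, 0.1, 0.3, 1, 3, 10). On day 6, cells were lysed in 0.2% Triton X-100 and TG was measured by GPO-POD and normalized to BCA protein as % of control. EC50 was fitted from the dose–response. N = 4.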

Data set [18] relates to 3T3-L1. Description: Lipid lowering activity in mouse 3T3-L1 cells assessed as reduction in adipogenic cocktail-induced triglyceride levels incubated for 6 days by GPO-POD assay. In kind it is functional, cell-based. The method, boiled down: as §7
For data set [19], the system named is 3T3-L1. Description: Lipid lowering activity in mouse 3T3-L1 cells assessed as reduction in adipogenic cocktail-induced triglyceride levels at 1 uM incubated for 6 days by Oil-red O staining based assay. The format is functional, cell-based. Particulars: time 6.0 day. In short, it runs like this:
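Differentiating 3T3-L1 cells were treated at 1 µM for 6 days, then washed with PBS and fixed in 4% formaldehyde for 1 h. Cells were stained with 0.3% Oil Red O for 30 min at room temperature in the dark and imaged at ×200.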

Data set [20] deals with 3T3-L1. Briefly: Cytotoxicity against mouse 3T3-L1 cells assessed as change in LDH releasing level at 5 uM after 6 days by LDH releasing assay. In kind it is cell-based. As to conditions: 3t3-l1, 144 h, time 6 day. In short, it runs like this:
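Differentiating 3T3-L1 cells were treated at 5 µM for 6 days. Plates were centrifuged and LDH activity in the supernatant was read at 490 nm. Release was expressed as fold = (treated − blank)/(control − blank), with untreated cells as blank and vehicle-differentiated control set to 1.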

Data set [21] concerns 3T3-L1. Description: Inhibition of mouse 3T3-L1 cells adipocyte differentiation assessed as reduction in adipogenic cocktail-induced C/EBPbeta mRNA expression after 24 hrs by RT-qPCR analysis. The format is functional, cell-based. As to conditions: dose 0.01-1 µM. In short, it runs like this:
as §1

Data set [22] has as its system 3T3-L1. Description: Inhibition of mouse 3T3-L1 cells adipocyte differentiation assessed as reduction in adipogenic cocktail-induced C/EBPdelta mRNA expression after 24 hrs by RT-qPCR analysis. The format is functional, cell-based. As to conditions: dose 0.01-1 µM. The method, boiled down: as §1
Data set [23] deals with 3T3-L1. Briefly: Inhibition of mouse 3T3-L1 cells adipocyte differentiation assessed as reduction in adipogenic cocktail-induced C/EBPalpha mRNA expression after 24 hrs by RT-qPCR analysis. In kind it is functional, cell-based. Particulars: dose 0.01-1 µM. The method, boiled down:
as §1

For data set [24], the system named is 3T3-L1. Briefly: Inhibition of mouse 3T3-L1 cells adipocyte differentiation assessed as reduction in adipogenic cocktail-induced PPARgamma mRNA expression after 24 hrs by RT-qPCR analysis. The format is functional, cell-based. Particulars: dose 0.01-1 µM. In short, it runs like this:
as §1

The test system of data set [25] is 3T3-L1. Briefly: Activation of AMPK pathway in adipogenic cocktail-induced mouse 3T3-L1 cells assessed as increase in phosphorylation AMPKalpha at Thr172 residue at 0.01 to 1 uM after 24 hrs by Western blot analysis. Particulars: filed as activator, dose 0.01-1 µM. The format is cell-based. The method, boiled down:
as §2

A short description of data set [26]: Stability in Sprague-Dawley rat liver microsomes assessed as remaining compound […] up to 60 mins in presence of NADPH by LC-MS/MS analysis. The format is ADME, Microsome. As to conditions: read-out: Stabilty.
The nature of data set [27]: Stability in Sprague-Dawley rat liver microsomes assessed as rate constant […] up to 60 mins in presence of NADPH by LC-MS/MS analysis. The format is ADME, Microsome. A general note: Liver microsomes are vesicles of endoplasmic reticulum, rich in cytochrome P450 enzymes.
The nature of data set [28]: Half life in Sprague-Dawley rat liver microsomes assessed as rate constant […] up to 60 mins in presence of NADPH by LC-MS/MS analysis. The format is ADME, Microsome.
Data set [29] is described as follows: Intrinsic clearance in Sprague-Dawley rat liver microsomes assessed as rate constant […] up to 60 mins in presence of NADPH by LC-MS/MS analysis. The format is ADME, Microsome. As to conditions: read-out: CLH.
Data set [30] can be described thus: Aqueous solubility in PBS buffer at pH 7.4 after 24 hrs. The format is physicochemical.

The source of these data is ChEMBL document CHEMBL4732044, “Discovery of a promising agent IQZ23 for the treatment of obesity and related metabolic disorders” (Eur J Med Chem, 2020).

≈ marks a conversion by molar mass, not a printed value. Calls of active or inactive are those of the source. Bounds are passed on as bounds.

As for `CN(C)C(=N)NC(=N)N` [METFORMIN], the Activity in the data set on 3T3-L1 [1] is reported as 60.3%. Besides, the inhibition result with 3T3-L1 [2], in the data set with 3T3-L1 [3], in the data set with 3T3-L1 [4], in the data set on 3T3-L1 [5], in the data set with 3T3-L1 [7] and in the data set on 3T3-L1 [8] was “Active” throughout. Also, the inhibition result in the data set with 3T3-L1 [9], in the data set on 3T3-L1 [10], with 3T3-L1 [11] and with 3T3-L1 [12] was “Active” each time. Also, the outcome in the data set with 3T3-L1 [6], in the data set on C2C12 [13] and with C2C12 [14] was Active.
For the compound `O=Cc1c(-c2nc3ccccc3c(=O)[nH]2)[nH]c2ccccc12`, in the data set on Mus musculus, the Activity was determined as 14.6%.
For `NC(=O)c1ncn([C@@H]2O[C@H](CO)[C@@H](O)[C@H]2O)c1N`, in the data set with 3T3-L1 [15], the result was Active. For the same compound, the result in the data set on 3T3-L1 [16] was inactive.
Turning to `O=Cc1c(-c2nc(NCCCCN3CCCC3)c3ccccc3n2)[nH]c2ccccc12`, the Activity result in the data set with 3T3-L1 [17] was “>=50%”; in the data set with 3T3-L1 [18] (dose 1-5 µM, time 6.0 day), “Dose-dependent effect”; in the data set on 3T3-L1 [20], “Non-Toxic”. Further, the EC50 (usually the concentration giving half of the maximal effect) in the data set on 3T3-L1 [18] (3T3-L1, 144 h) is 510 nM. Besides, the result in the data set with 3T3-L1 [19] and in the data set with 3T3-L1 [25] was Active. Also, the inhibition result with 3T3-L1 [21], in the data set on 3T3-L1 [22], in the data set on 3T3-L1 [23] and with 3T3-L1 [24] was “Dose-dependent effect” throughout. Also, the remaining at 1 h in data set [26] worked out at 83.9%. In data set [27], the k el at 1 h is 4.67e-05 s⁻¹. For the same compound, the half-life (commonly the time needed for the level to fall by half in the phase considered) in data set [28] came to 4.13 h. Besides, in data set [29], the microsomal CLint was found to be 2.8 µL/min/mg. The amount in solution in data set [30] (solubility at 24 h) came to 15.1 µg/mL (≈ 36.5 µM).
